According to ChEMBL document CHEMBL4765245 (Eur J Med Chem, 2020):
Structures can show the parent of a compound that is named as a salt.

What was measured:
Coxsackievirus B3 [1] = assay: Antiviral activity against Coxsackievirus B3 Nancy infected in human HeLa cell line assessed as inhibition of virus-induced cytopathic effect measured after 48 hrs by crystal violet uptake assay; assay type: functional, organism-based
Outline: (§1)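 HeLa Ohio monolayers, 2 days old and confluent, in MEM with 2% FCS. Serial half-log compound dilutions from 100 μM were added just before CVB3 infection. Activity was calculated per Pauwels against six cell and six virus controls; mean IC50 from ≥3 experiments.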

rhinovirus B14 = assay: Antiviral activity against Rhinovirus B14 infected in human HeLa cell line assessed as inhibition of virus-induced cytopathic effect measured after 72 hrs by crystal violet uptake assay; assay type: functional, organism-based
Outline: (§2)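 HeLa Ohio monolayers, 1 day old, in 2% FCS medium. Compound added as serial half-log dilutions from 100 μM immediately before rhinovirus infection. Activity calculated per Pauwels; IC50 is the mean of at least 3 experiments.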

rhinovirus A2 = assay: Antiviral activity against Rhinovirus A2 infected in human HeLa cell line assessed as inhibition of virus-induced cytopathic effect measured after 72 hrs by crystal violet uptake assay; assay type: functional, organism-based; outline: as §2
Coxsackievirus B3 [2] = assay: Antiviral activity against pleconaril-resistant Coxsackievirus B3 97927 11207M/I1092 mutant infected in human HeLa cell line assessed as inhibition of virus-induced cytopathic effect measured after 48 hrs by crystal violet uptake assay; assay type: functional, organism-based; outline: as §1
Coxsackievirus B3 [3] = assay: Antiviral activity against wild type Coxsackievirus B3 97927 infected in human HeLa cell line assessed as inhibition of virus-induced cytopathic effect measured after 48 hrs by crystal violet uptake assay; assay type: functional, organism-based
Outline: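 Coxsackievirus B3 infection of 2-day-old HeLa Ohio monolayers in 2% FCS medium. Half-log dilutions from 100 μM added just before infection; guanidine hydrochloride served as positive control. Antiviral activity calculated per Pauwels; IC50 is the mean of at least 3 separate tests.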

rhinovirus B5 = assay: Antiviral activity against Rhinovirus B5 infected in human HeLa cell line assessed as inhibition of virus-induced cytopathic effect measured after 72 hrs by crystal violet uptake assay; assay type: functional, organism-based
Outline: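 HeLa Ohio monolayers, 1 day old, in 2% FCS medium. Compound added as serial half-log dilutions from 100 μM immediately before rhinovirus infection. CPE read at 72 h by crystal violet staining, elution and OD 550/630 nm, with six cell and six virus controls per plate. Activity calculated per Pauwels; IC50 is the mean of at least 3 experiments.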

Coxsackievirus B3 [4] = assay: Antiviral activity against pleconaril-resistant Coxsackievirus B3 97927 11207T/I1092 mutant infected in human HeLa cell line assessed as inhibition of virus-induced cytopathic effect measured after 48 hrs by crystal violet uptake assay; assay type: functional, organism-based; outline: as §1
HeLa = assay: Cytotoxicity against human HeLa cells assessed as reduction in cell viability incubated for 72 hrs measured by crystal violet based micro plate reader method; conditions: hela, 72 h
Outline: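 Two-day-old confluent HeLa Ohio monolayers exposed to half-log dilutions (100 μM downward) in 2% FCS medium for 72 h at 37 °C, 5% CO2. Cells fixed and stained with crystal violet/formalin, dye eluted with acidified citrate-ethanol, OD read at 550/630 nm. Viability expressed relative to six mock-treated controls; CC50 is the mean of at least 3 tests.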

Coxsackievirus B3 [5] = assay: Antiviral activity against pleconaril-resistant Coxsackievirus B3 97927 11207K/I1092 mutant infected in human HeLa cell line assessed as inhibition of virus-induced cytopathic effect measured after 48 hrs by crystal violet uptake assay; assay type: functional, organism-based; outline: as §1
[6] = Rhinovirus B, HeLa, 72 h, read-out: IC50
[7] = Rhinovirus A, HeLa, 72 h, read-out: IC50
[8] = Enterovirus B, 97927, HeLa, 48 h, read-out: IC50
[9] = Enterovirus B, Nancy, HeLa, 48 h, read-out: IC50

Row | Compound | IC50 (Coxsackievirus B3 [1]) | IC50 (rhinovirus B14; [6]) | IC50 (rhinovirus A2; [7]) | IC50 (Coxsackievirus B3 [2]) | IC50 (Coxsackievirus B3 [3]; [8]) | IC50 (rhinovirus B5) | IC50 (Coxsackievirus B3 [4]; read-out: IC50) | CC50 (HeLa) | IC50 (Coxsackievirus B3 [5]) | IC50 (Coxsackievirus B3 [5]; read-out: IC50) | IC50 (rhinovirus B14) | IC50 (Coxsackievirus B3 [4]) | IC50 (Coxsackievirus B3 [1]; [9]) | IC50 (rhinovirus A2) | IC50 (Coxsackievirus B3 [3]) | IC50 (rhinovirus B5; [6])
1 | CN(C)C(=O)c1cc(CCCOc2ccc(-c3noc(C(F)(F)F)n3)cc2-n2cccc2)on1 | Not Active | 7.34 µM | 3.21 µM | 1.06 µM | 0.82 µM | Not Active | 3.55 µM | 21.2 µM |  |  |  |  |  |  |  | 
2 | Cc1cc(CCCOc2c(C)cc(-c3noc(C(F)(F)F)n3)cc2C)on1 [PLECONARIL] | Not Active |  |  | 2.05 µM |  | Not Active | 3.97 µM | 26.2 µM | Not Active |  |  |  |  |  |  | 
3 | CCOC(=O)c1cc(CCCOc2c(C)cc(-c3noc(C(F)(F)F)n3)cc2C)on1 | Not Active |  |  | 0.94 µM | 0.07 µM |  | 20.4 µM | 17.2 µM |  | 11.1 µM |  |  |  |  |  | 
4 | CCOC(=O)c1cc(CCCOc2ccc(-c3noc(C(F)(F)F)n3)cc2C(F)(F)F)on1 | Not Active |  | 4.89 µM | 0.01 µM | 0.03 µM | Not Active | 1.04 µM | 28.4 µM |  |  | Not Active |  |  |  |  | 
5 | Cc1cc(-c2noc(C(F)(F)F)n2)cc(C)c1OCCCc1cc(C(=O)NCc2ccccc2)no1 |  | 0.25 µM | 0.23 µM | 14.4 µM | 1.39 µM |  |  | > 100 µM | Not Active |  |  | Not Active |  |  |  | 
6 | N=C(N)N [GUANIDINE HYDROCHLORIDE] |  |  |  | 682 µM | 592 µM |  | 725 µM |  |  | 664 µM |  |  | 423 µM |  |  | 
7 | CCNC(=O)c1cc(CCCOc2c(C)cc(-c3noc(C(F)(F)F)n3)cc2C)on1 |  | 0.18 µM | 0.6 µM | 0.48 µM | 0.05 µM |  |  | > 100 µM | Not Active |  |  | Not Active |  |  |  | 
8 | Cc1cc(-c2noc(C(F)(F)F)n2)cc(C)c1OCCCc1cc(-c2ccc(OC(F)(F)F)cc2)no1 |  |  |  |  |  |  |  | > 100 µM |  |  |  |  |  | Not Active | Not Active | 
9 | CC(=O)Nc1cc(-c2noc(C(F)(F)F)n2)ccc1OCCCc1cc(C(=O)N(C)C)no1 | Not Active | 18.1 µM |  | 16.1 µM | 30.1 µM | Not Active | 73.2 µM | > 100 µM |  |  |  |  |  | Not Active |  | 
10 | CCOC(=O)c1cc(CCCOc2ccc(-c3noc(C(F)(F)F)n3)cc2)on1 | Not Active | 0.34 µM |  | 6.54 µM | 0.746 µM | Not Active | 42.9 µM | > 100 µM |  |  |  |  |  | Not Active |  | 
11 | CCOC(=O)c1cc(CCCOc2c(OC)cc(-c3noc(C(F)(F)F)n3)cc2[N+](=O)[O-])on1 | Not Active | 2.68 µM | 5.63 µM | 10.1 µM | 1.19 µM | Not Active | 43.8 µM | > 100 µM |  |  |  |  |  |  |  | 
12 | CCOC(=O)c1cc(CCCOc2ccc(-c3noc(C(F)(F)F)n3)cc2N)on1 | Not Active | 14.3 µM |  |  | 20 µM | Not Active |  | > 100 µM |  |  |  |  |  | Not Active |  | 
13 | Cc1cc(-c2noc(C(F)(F)F)n2)cc(C)c1OCCCc1cc(C(=O)OC(C)C)no1 |  | 0.43 µM | 2.43 µM | 4.09 µM | 0.19 µM |  |  | 17.9 µM | Not Active |  |  | Not Active |  |  |  | 
14 | CCOC(=O)c1cc(CCCOc2ccc(-c3noc(C(F)(F)F)n3)cc2NC(C)=O)on1 | Not Active |  |  |  |  | Not Active |  | > 100 µM |  |  | Not Active |  |  | Not Active | Not Active | 
15 | CCOC(=O)c1cc(CCCOc2ccc(-c3noc(C(F)(F)F)n3)cc2-n2cccc2)on1 | Not Active |  |  |  | 10.2 µM | Not Active | 14.3 µM | 57.3 µM |  |  | Not Active |  |  | Not Active |  | 
16 | CCOC(=O)c1cc(CCCOc2ccc(-c3noc(C(F)(F)F)n3)cc2OC)on1 | Not Active | 0.66 µM | 59.7 µM | 3.41 µM | 0.49 µM |  | 37.3 µM | > 100 µM |  |  |  |  |  |  |  | 19.4 µM
17 | COc1ccc(-c2cc(CCCOc3c(C)cc(-c4noc(C(F)(F)F)n4)cc3C)on2)cc1OC |  | 2.78 µM | 2.11 µM |  |  |  |  | 41.9 µM |  |  |  |  |  |  | Not Active | 
18 | Cc1cc(-c2noc(C(F)(F)F)n2)cc(C)c1OCCCc1cc(C(N)=O)no1 |  | 0.22 µM | 0.5 µM | 1.69 µM | 0.07 µM |  |  | > 100 µM | Not Active |  |  | Not Active |  |  |  | 
19 | CCOC(=O)c1cc(CCCOc2ccc(-c3noc(C(F)(F)F)n3)cc2/N=C/N(C)C)on1 | Not Active | 29.3 µM |  |  | 19.9 µM | Not Active |  | > 100 µM |  |  |  |  |  | Not Active |  | 
20 | CCOC(=O)c1cc(CCCOc2ccc(-c3noc(C(F)(F)F)n3)cc2[N+](=O)[O-])on1 | Not Active | 2.93 µM | 47.7 µM | 0.18 µM | 0.148 µM | Not Active | 3.99 µM | > 100 µM |  |  |  |  |  |  |  | 
21 | CCOC(=O)c1cc(CCCOc2ccc(-c3noc(C(F)(F)F)n3)cc2F)on1 | Not Active | 0.5 µM |  | 1.35 µM | 0.217 µM | Not Active | 24.9 µM | 60.2 µM |  |  |  |  |  | Not Active |  | 
22 | CN(C)C(=O)c1cc(CCCOc2ccc(-c3noc(C(F)(F)F)n3)cn2)on1 |  | 0.12 µM |  |  | 5.95 µM |  | 17.4 µM | 48.8 µM |  |  |  |  | 22.2 µM |  |  | 4.28 µM
23 | Cc1cc(-c2noc(C(F)(F)F)n2)cc(C)c1OCCCc1cc(-c2ccccc2)no1 |  | 0.53 µM | 0.76 µM | 0.28 µM | 0.14 µM | Not Active | 1.69 µM | > 100 µM | Not Active |  |  |  |  |  |  | 
